The structures appear in SMILES notation.

A short description of data set [1]: Antiproliferative activity against BALB/c mouse splenocytes assessed as inhibition of [3H]thymidine incorporation into DNA at 10 uM after 24 hrs […] relative to control. Format: cell-based, Splenocyte. In short, it runs like this:
(§1)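 Spleens from male BALB/c mice (5–6 weeks) were teased into single cells in RPMI-1640 with 20 mM Hepes (pH 7.35) and checked by trypan blue. After 30 min preincubation, 10^6 cells/ml were held in medium with 15% FCS, with compound dissolved in medium. Incubation was at 37° in air-CO₂ (95:5). [³H]-thymidine (2 μCi/ml) was added after 1 h and the run stopped 24 h later. Read-out is cpm/10^6 cells; % inhibition = [1 − cpm treated/cpm control]×100; Student's t-test.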
In general terms: Uptake of a labelled nucleoside into DNA is a usual measure of proliferation.

Data set [2] can be described thus: Antiproliferative activity against BALB/c mouse splenocytes assessed as inhibition of [3H]thymidine incorporation into DNA at 1 uM after 24 hrs […] relative to control. Format: cell-based, Splenocyte. In short, it runs like this: as §1
The nature of data set [3]: Antiproliferative activity against Syrian hamster hepatoma cells assessed as inhibition of [3H]thymidine incorporation into DNA at 10 uM after 24 hrs […] relative to control. Format: functional. Conditions: Mesocricetus auratus. In short, it runs like this: (§2)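 Hepatoma was raised in Syrian hamsters by s.c. Kirkman-Robbins hepatoma pulp. Tumour cells were freed mechanically and with 0.4% collagenase plus 0.2% trypsin (>95% viable). After 30 min preincubation, 0.5×10^6 cells/ml were held in RPMI-1640 with 15% FCS and compound in medium at 37°, air-CO₂ (95:5). [³H]-thymidine (2 μCi/ml) was added at 1 h and incubation ended 24 h later. Read-out is cpm/10^6 cells; % inhibition vs control; Student's t-test.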

Data set [4] in a line: Antiproliferative activity against Syrian hamster hepatoma cells assessed as inhibition of [3H]thymidine incorporation into DNA at 100 uM after 24 hrs […] relative to control. Format: functional. To be noted: Mesocricetus auratus. In short, it runs like this:
as §2

The nature of data set [5]: Antiproliferative activity against BALB/c mouse splenocytes assessed as inhibition of [3H]thymidine incorporation into DNA at 100 uM after 24 hrs […] relative to control. It is filed as cell-based, Splenocyte. A digest of the protocol:
as §1

Take `C=C1[C@H]2[C@H](OC(=O)CC(C)C)OC=C(CO[C@@H]3O[C@H](CO)[C@@H](O)[C@H](O)[C@H]3O)[C@@H]2C[C@@H]1O`: in data set [1], the inhibition at 24 h, 10 µM came to 16%. For the same molecule, the inhibition at 24 h, 1 µM in data set [2] is 9%. In addition, in data set [3], the inhibition at 10 µM was 18%. Besides, the inhibition at 100 µM in data set [4] came to 75%. For the same molecule, in data set [5], the inhibition at 24 h, 100 µM is 45%.

As for `CC(C)CC(=O)O[C@@H]1OC=C(CO)[C@@H]2CC=C(CO)[C@@H]12`, in data set [1], the inhibition at 24 h, 10 µM was determined as 25%. Moreover, the inhibition at 24 h, 1 µM in data set [2] turned out to be 15%. Also, in data set [5], the inhibition at 24 h, 100 µM was 60%.

As for `CC(C)CC(=O)O[C@@H]1OC=C(CO[C@@H]2O[C@H](CO)[C@@H](O)[C@H](O)[C@H]2O)[C@@H]2CC=C(CO)[C@@H]12`, the inhibition at 24 h, 10 µM in data set [1] was 24%. The inhibition at 24 h, 1 µM in data set [2] was determined as 4%. Also, the inhibition at 10 µM in data set [3] was 12%. Besides, in data set [4], the inhibition at 100 µM was found to be 69%. The inhibition at 24 h, 100 µM in data set [5] was 59%.

The term inhibition denotes the drop in the measured response relative to a control, in per cent.
